Source: PubChem
Only some compounds are listed: those with a hit (about 2.6% of all), similar ones and a draw of the others.
Yeast growth inh = reduces growth of yeast BB579 in restrictive medium. S. cerevisiae BB579 growth, OD615, 48 h. hit rate 0.51% among 140,000. inhibition, % at 10 µM. AID 804;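 active means inhibition above a set limit, 3 SD over the mean compound inhibition, cut at about 44% in these data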
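Assay system: S. cerevisiae DeaD strain BB579 yeast. Medium: CSMM-D restrictive synthetic medium containing dextrose (glucose). Times: 4 h cell preincubation, 48 h compound exposure, 30 °C humidified. Signal: OD615 turbidity measurement. Benchmarks: positive control amphotericin B 10 µg/mL.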
Yeast lifespan up = extends the lifespan of yeast | S. cerevisiae growth with nicotinamide, OD615; deaD strain in restrictive glucose medium | inhibition of the nicotinamide effect, % at 10 µM | hit rate 0.68% among 130,000;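 active means inhibition above a set limit, placed 3 SD over the median of all compounds, cut at about 26% in these data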
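Assay system: engineered S. cerevisiae DeaD replicative-lifespan strain, galactose-grown log-phase cells; medium: restrictive CSMM-D dextrose medium; also added: nicotinamide, 1.5 mM, co-present with compound; schedule: 48 h compound exposure at 30 °C, humidified; detection: absorbance at 615 nm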
RAM inhibit = yeast RAM network inhibition | S. cerevisiae dse1pr::URA3 reporter, 5-FOA growth OD615, 2 d; analog-sensitive cbk1-as2 kinase mutant strain | inhibition, % at 50 µM | hit rate 1.8% among 190,000 | AID 868;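 active means inhibition above a set limit, 3 SD over mean compound inhibition, cut at about 8.4% in these data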;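 further: inhibition rescues growth on 5-FOA so higher OD means more RAM inhibition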
Each line names hits and unclear results; the compound was inactive in the other large screens.

O=C1CN(CC(=O)N2CCOCC2)c2ccccc2O1	none
CCCCc1nc2cc(Cl)ccc2o1	none (no result: Yeast growth inh, Yeast lifespan up)
COCCNC(=S)N1CCN(S(C)(=O)=O)CC1	none (no result: Yeast growth inh, Yeast lifespan up)
CC(/C=C1\SC(=S)N(NC(=O)c2ccc(O)cc2)C1=O)=C\c1ccccc1	none
O=C(/C=C/c1ccccc1)CC(O)(c1ccccc1)C(F)(F)C(F)F (stereo not drawn)	Yeast lifespan up 40
CCOC(=O)CN(C(=O)CSc1nnc2c(n1)[nH]c1ccccc12)c1ccccc1	none
CCc1c(C)sc(NC(=S)N2CC(C)OC(C)C2)c1C(=O)OC (stereo not drawn)	RAM inhibit 11 (no result: Yeast growth inh, Yeast lifespan up)
O=C(Cc1ccc(S(=O)(=O)N2CCOCC2)s1)Nc1ccc2c(c1)CCC2	RAM inhibit 9.4
CCOC(=O)c1sc(NC(=O)CSc2nccc(C)n2)c(C#N)c1C	none
CC(=O)NN1C(=O)/C(=C\c2ccc(C)cc2)SC1=S	none
CCCOc1ccc(-c2nn(-c3ccccc3)cc2/C=C2\SC(=S)N(C3CCS(=O)(=O)C3)C2=O)cc1 (stereo not drawn)	none
C=CCn1c(SCC(=O)Nc2ccc(NC(=O)c3ccco3)c(OC)c2)nnc1-c1ccncc1	none
CCOC(=O)Cc1cnc(NC(=O)Cn2nnc(-c3ccc(OCC)cc3)n2)s1	none
CC(C)(C)C1CCC2(CC1)Nc1cccc3cccc(c13)N2	RAM inhibit 8.9
O=C(COC(=O)C1(c2ccc(Cl)cc2)CCCC1)Nc1ncc(C(F)(F)F)cc1Cl	RAM inhibit 8.9
COc1ccc(C(=O)CSc2nnc(CN3CCCC3)n2-c2ccc(F)cc2)c(OC)c1	none
O=C(CSc1nnc(SCc2ccccc2)s1)NNC(=S)Nc1ccccc1	RAM inhibit 10
O=C(Nc1nccs1)c1ccc2c(=O)n3c(nc2c1)CCCCC3	Yeast lifespan up 51
CC1(C)CC2(CCO1)OC(=O)CC2C(=O)Nc1ccccc1Cl (stereo not drawn)	none (no result: Yeast growth inh, Yeast lifespan up)
O=C(CSc1nnc(-c2cccnc2)s1)Nc1cccc(C(=O)O)c1	RAM inhibit 10.3
COCC1CCN(Cc2nc(-c3ccc(OC)cc3)no2)CC1	none (no result: Yeast growth inh, Yeast lifespan up)
O=C(c1ccc(Cl)cc1)C(Cn1cncn1)C(Sc1ccccc1)c1ccccc1 (stereo not drawn)	RAM inhibit 9.8
O=C(O)C1=C[C@@H](c2ccc3c(c2)OCO3)C[C@@H](OCc2ccc(CO)cc2)O1	none (no result: Yeast growth inh, Yeast lifespan up)
COc1ccc(/C=N/Nc2ccc(C(F)(F)F)cc2[N+](=O)[O-])cc1O	RAM inhibit 10
CC(C)NC(=S)NNc1nc2ccccc2s1	none (no result: Yeast growth inh, Yeast lifespan up)
CC(C)CCN1CCN(Cc2cnc(N3CCCC3)s2)CC1CCO (stereo not drawn)	none (no result: Yeast growth inh, Yeast lifespan up)
Cc1ccc(/C=C2/SC(=O)NC2=S)o1	none (no result: Yeast growth inh, Yeast lifespan up)
COc1ccc(NS(=O)(=O)c2cccc(NC(=O)CCS(=O)(=O)c3ccccc3)c2)cc1	none
CC(=O)N1CC(=O)N=C1SCC(=O)Nc1nc(C)c(-c2ccccc2)s1	none (no result: Yeast growth inh, Yeast lifespan up)
O=C(CCCc1c[nH]c2ccccc12)NCC1COc2ccccc2O1 (stereo not drawn)	none (no result: Yeast growth inh, Yeast lifespan up)
N#Cc1c(Cl)nsc1NC(=O)c1ccccc1	none (no result: Yeast growth inh, Yeast lifespan up)
COc1cccc(-n2nnnc2S(C)(=O)=O)c1	Yeast growth inh 74
COc1ccc(C(=O)/C=C/c2ccc(OC)cc2OC)c(O)c1	none (no result: Yeast growth inh, Yeast lifespan up)
COCCCn1c(=S)[nH]c2c(sc3ccccc32)c1=O	none (no result: Yeast growth inh, Yeast lifespan up)
O=C(c1ccc(C#CC2(O)CCCCC2)cc1)N1CCN(C(c2ccccc2)c2ccccc2)CC1	none
COc1ccc(OCC(=O)NNC(=O)c2cccc(S(=O)(=O)N(C)C)c2)cc1	Yeast lifespan up 31
COc1ccc(C2C3=C(CC(C)(C)CC3=O)Nc3c2c(=O)[nH]c(=O)n3Cc2ccccc2)cc1 (stereo not drawn)	RAM inhibit 9.5
COc1ccc(C2(CNC(=O)c3ccc(OCC(C)C)cc3)CCOCC2)cc1	none
C=CCn1c(SCC(=O)Nc2cc(OC)c(NC(=O)c3ccco3)cc2OC)nnc1-c1ccncc1	RAM inhibit 8.6 (no result: Yeast lifespan up)
CCCCn1c(N)c(N(CCOC)C(=O)CN2c3ccccc3CC2C)c(=O)[nH]c1=O (stereo not drawn)	none (no result: Yeast growth inh, Yeast lifespan up)
CCOC(=O)c1cc(CC)sc1NC(=O)c1cc(OC)c(OC)c(OC)c1	RAM inhibit 11.2
Cc1ccc(S(=O)(=O)N2CCN(C(=O)c3nn(C(C)C)c(=O)c4ccccc34)CC2)cc1C	none
CCOCC(=O)Nc1ccc([N+](=O)[O-])cc1C	none (no result: Yeast growth inh, Yeast lifespan up)
O=C(Cc1ccc(Cl)cc1)Nc1ccc(SC(F)F)cc1	none
COc1cccc(C2CC(C(F)(F)F)n3nc(C(=O)Nc4c(C)n(C)n(-c5ccccc5)c4=O)cc3N2)c1 (stereo not drawn)	none (no result: Yeast growth inh, Yeast lifespan up)
Cc1ccccc1C(=O)NNC1=NCCC1	Yeast lifespan up 29
Oc1ccc(Cl)cc1-c1cc(-c2ccccc2)n[nH]1	none
CCOC(=O)C1CCN(C(=O)c2ccc(N(C)S(=O)(=O)c3ccc(OC)cc3)cc2)CC1	none (no result: Yeast growth inh, Yeast lifespan up)
Cc1cc2occ(CC(=O)NCc3cccs3)c2cc1C(C)C	none
CC(C)Nc1nnc(SCC(=O)Nc2ccc(F)cc2)s1	none
CC(C)Cc1cc(C(=O)Nc2sc3c(c2C#N)CCCC3)no1	RAM inhibit 9.9
O=C(COc1ccccc1)NNC(=S)NC(=O)c1ccc(Cl)cc1Cl	Yeast growth inh 88.3 (no result: Yeast lifespan up)
Cc1ccc(S(=O)(=O)N2CCC(C(=O)OCc3ccc([N+](=O)[O-])cc3)CC2)cc1	none
CN1CCc2c(sc3c2C(=O)NC(c2ccccn2)N3)C1 (stereo not drawn)	none
CCSc1nc(C2CC2)cc(-c2ccco2)c1C#N	RAM inhibit 10
Cc1cc(C)c(S(C)(=O)=O)c(Oc2cccc(C(F)(F)F)c2)n1	none (no result: Yeast growth inh, Yeast lifespan up)
COC(=O)/C(=C\C(=O)c1ccccc1)Nc1cccc(C(F)(F)F)c1	none
O=c1c2c(nc3nc(NCc4cccc(Cl)c4)[nH]n13)CCC2	none (no result: Yeast growth inh, Yeast lifespan up)
CCN(CC)Cc1c(O)c(Cl)cc2c(C)cc(=O)oc12	none (no result: Yeast growth inh, Yeast lifespan up)
Cc1ccccc1N1C(S)=C(C#N)C(=O)NC12CCCCC2	none
CC1(C)CC(=O)C(C(c2cccc([N+](=O)[O-])c2)C2C(=O)CC(C)(C)CC2=O)C(=O)C1	Yeast lifespan up 27
O=C(O)CC/C(=C\c1ccc(Cl)c([N+](=O)[O-])c1)c1nc2ccccc2s1	RAM inhibit 10.7
COc1ccc(OCc2cccc(C(=O)NN)c2)cc1	none
Cc1ccc(-c2nn(-c3ccccc3)cc2NC(=O)CCl)cc1	none (no result: Yeast growth inh, Yeast lifespan up)
CN(c1ccc(OCC(=O)N2CCN(c3ccc(F)cc3)CC2)cc1)S(=O)(=O)c1cccs1	none (no result: Yeast growth inh, Yeast lifespan up)
N/C(=N\OC(=O)COc1ccc2ccccc2c1Br)c1ccncc1	none (no result: Yeast growth inh, Yeast lifespan up)
CCNc1nc(NC(C)C)nc(Oc2ccc(=O)n(C)n2)n1	none (no result: Yeast growth inh, Yeast lifespan up)
O=C(CN(C1CC1)S(=O)(=O)c1ccc(S(=O)(=O)NC2CCCCC2)cc1)Nc1ccccc1	none
Cc1ccc(C(=O)NCCc2ccc(S(N)(=O)=O)cc2)cc1[N+](=O)[O-]	none (no result: Yeast growth inh, Yeast lifespan up)
CSc1nc(Cl)c(Cc2ccc(OCC(C)C)cc2)c(N2CCOCC2)n1	RAM inhibit 8.6
O=C(/C=C/c1ccccc1)NC(NC(=S)Nc1cc(Cl)ccc1Cl)C(Cl)(Cl)Cl (stereo not drawn)	none
COc1cccc(-c2nc(-c3ccc4c(c3)-c3ccccc3S4(=O)=O)c(-c3ccccc3)[nH]2)c1OC	RAM inhibit 9.2 (no result: Yeast lifespan up)
CCOc1ccc(Cc2c(Cl)nc(SC)nc2OC)cc1	RAM inhibit 9.4
CCOC(=O)CSc1nc(N)c(C#N)c(-c2cccs2)c1C#N	none
CN(C)c1ccc(N=Nc2ccccc2C(=O)OCC(=O)N(C)c2ccccc2)cc1	RAM inhibit 10
